# Test results taken from ChEMBL document CHEMBL5724801, “EUbOPEN Chemogenomics Library - Multiplex” (2024).
# Several values for one entry are separate records, joined by “and”; a condition that tells them apart may be missing. Identical values can stand only once.
# Tested on: HEK-293T
# Test: Multiplex assay against HEK293T
# Assay type: toxicity, cell-based
# Details: human
# Method in brief: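 Tubulin, mitochondrial-mass and membrane-permeability phenotypes are per cents of healthy-nucleus cells. Cells were gated by CellPathfinder machine learning into Hoechst high-intensity objects or normal cells, normal cells into healthy, pyknosed or fragmented nuclei, and pyknosed cells into mitotic or apoptotic. Before that, live cells stained at seeding with Hoechst33342, BioTracker Green Microtubule Cytoskeleton Dye, MitoTracker Red and Annexin V Alexa Fluor 680 were imaged on a CQ1 microscope at 37°C and 5% CO2 after compound addition.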
# [1] = 12 h, 1 µM, compound concentration 1 uM
# [2] = 12 h, 10 µM, compound concentration 10 uM
# [3] = 24 h, 1 µM, compound concentration 1 uM
# [4] = 24 h, 10 µM, compound concentration 10 uM
# [5] = 48 h, 1 µM, compound concentration 1 uM
# [6] = 48 h, 10 µM, compound concentration 10 uM
smiles,measurement,setting,value
CC(C)Oc1ccc(F)c(-c2cnc(N)c(C(=O)Nc3cnccc3N3CCC[C@@H](C(=O)O)C3)n2)c1,Population Apoptotic (%),[1],7.53% and 11.02%
same,Population Fragmented Nuclei (%),[1],1.12% and 6.54%
same,Population Hoechst High Intensity Objects (%),[1],0.28% and 0%
same,Population Membrane Permeable-Phenotype (%),[1],0% and 4%
same,Population Mitochondria Different-Phenotype (%),[1],34.13% and 12%
same,Population Mitotic Cells (%),[1],92.47% and 88.98%
same,Population Normal (%),[1],99.72% and 100%
same,Population Pyknosed Nuclei (%),[1],40.78% and 77.12%
same,Total Cell Count,[1],359 and 153
same,Population Apoptotic (%),[2],24.14% and 33.33%
same,Population Fragmented Nuclei (%),[2],7.04% and 7.45%
same,Population Hoechst High Intensity Objects (%),[2],1.97% and 0%
same,Population Membrane Permeable-Phenotype (%),[2],4.08% and 0%
same,Population Mitochondria Different-Phenotype (%),[2],31.63% and 17.39%
same,Population Mitotic Cells (%),[2],75.86% and 66.67%
same,Population Normal (%),[2],98.03% and 100%
same,Population Pyknosed Nuclei (%),[2],43.72% and 78.26%
same,Population Tubulin-Different-Phenotype (%),[2],70.41% and 47.83%
same,Total Cell Count,[2],203 and 161
same,Population Apoptotic (%),[3],17% and 27.27%
same,Population Fragmented Nuclei (%),[3],0.79% and 9.15%
same,Population Hoechst High Intensity Objects (%),[3],0%
same,Population Membrane Permeable-Phenotype (%),[3],1.73% and 0%
same,Population Mitochondria Different-Phenotype (%),[3],12.59% and 10%
same,Population Mitotic Cells (%),[3],83% and 72.73%
same,Population Normal (%),[3],100%
same,Population Tubulin-Different-Phenotype (%),[3],24.69% and 10%
same,Population Apoptotic (%),[4],20.45% and 46.61%
same,Population Fragmented Nuclei (%),[4],3.49% and 7.1%
same,Population Healthy Nuclei (%),[4],62.4% and 28.42%
same,Population Hoechst High Intensity Objects (%),[4],0.77% and 0%
same,Population Membrane Permeable-Phenotype (%),[4],1.86% and 0%
same,Population Mitochondria Different-Phenotype (%),[4],33.54% and 11.54%
same,Population Mitotic Cells (%),[4],79.55% and 53.39%
same,Population Normal (%),[4],99.23% and 100%
same,Population Pyknosed Nuclei (%),[4],34.11% and 64.48%
same,Total Cell Count,[4],260 and 183
same,Population Apoptotic (%),[5],8.84% and 23.26%
same,Population Fragmented Nuclei (%),[5],3.08% and 2.66%
same,Population Healthy Nuclei (%),[5],77.03% and 51.6%
same,Population Hoechst High Intensity Objects (%),[5],0.22% and 0%
same,Population Membrane Permeable-Phenotype (%),[5],3.42% and 2.06%
same,Population Mitochondria Different-Phenotype (%),[5],29.39% and 26.8%
same,Population Mitotic Cells (%),[5],91.16% and 76.74%
same,Population Normal (%),[5],99.78% and 100%
same,Population Pyknosed Nuclei (%),[5],19.89% and 45.74%
same,Population Apoptotic (%),[6],31.37% and 50.7%
same,Population Fragmented Nuclei (%),[6],10.59% and 8.51%
same,Population Healthy Nuclei (%),[6],74.41% and 53.72%
same,Population Hoechst High Intensity Objects (%),[6],0.29% and 0.53%
same,Population Membrane Permeable-Phenotype (%),[6],7.11% and 0.99%
same,Population Mitochondria Different-Phenotype (%),[6],69.96% and 27.72%
same,Population Mitotic Cells (%),[6],68.63% and 49.3%
same,Population Normal (%),[6],99.71% and 99.47%
same,Population Pyknosed Nuclei (%),[6],15% and 37.77%
same,Population Tubulin-Different-Phenotype (%),[6],27.67% and 73.27%
same,Total Cell Count,[6],341 and 189
COc1ccc2c(c1)C(C(=O)N(Cc1ccc(N(C)C)cc1)c1ccc(C(C)C)cc1)CCC2.Cl (stereo not drawn),Population Apoptotic (%),[1],30% and 43%
same,Population Fragmented Nuclei (%),[1],6% and 5%
same,Population Healthy Nuclei (%),[1],80% and 79%
same,Population Hoechst High Intensity Objects (%),[1],7% and 4%
same,Population Membrane Permeable-Phenotype (%),[1],0%
same,Population Mitochondria Different-Phenotype (%),[1],39% and 61%
same,Population Mitotic Cells (%),[1],70% and 56%
same,Population Normal (%),[1],92% and 95%
same,Population Pyknosed Nuclei (%),[1],13% and 14%
same,Population Tubulin-Different-Phenotype (%),[1],27% and 23%
same,Total Cell Count,[1],413 and 330
same,Population Apoptotic (%),[2],60% and 63%
same,Population Fragmented Nuclei (%),[2],9% and 4%
same,Population Healthy Nuclei (%),[2],78% and 77%
same,Population Hoechst High Intensity Objects (%),[2],10% and 6%
same,Population Membrane Permeable-Phenotype (%),[2],0%
same,Population Mitochondria Different-Phenotype (%),[2],60% and 75%
same,Population Mitotic Cells (%),[2],39% and 36%
same,Population Normal (%),[2],89% and 93%
same,Population Pyknosed Nuclei (%),[2],11% and 17%
same,Population Tubulin-Different-Phenotype (%),[2],64% and 57%
same,Total Cell Count,[2],383 and 361
same,Population Apoptotic (%),[3],31% and 60%
same,Population Fragmented Nuclei (%),[3],9% and 7%
same,Population Healthy Nuclei (%),[3],81% and 79%
same,Population Hoechst High Intensity Objects (%),[3],3% and 6%
same,Population Membrane Permeable-Phenotype (%),[3],0%
same,Population Mitochondria Different-Phenotype (%),[3],20% and 33%
same,Population Mitotic Cells (%),[3],68% and 40%
same,Population Normal (%),[3],96% and 93%
same,Population Pyknosed Nuclei (%),[3],8% and 13%
same,Population Tubulin-Different-Phenotype (%),[3],13% and 11%
same,Total Cell Count,[3],567 and 399
same,Population Apoptotic (%),[4],35% and 45%
same,Population Fragmented Nuclei (%),[4],9% and 7%
same,Population Healthy Nuclei (%),[4],73% and 76%
same,Population Hoechst High Intensity Objects (%),[4],10% and 6%
same,Population Membrane Permeable-Phenotype (%),[4],1% and 0%
same,Population Mitochondria Different-Phenotype (%),[4],51% and 60%
same,Population Mitotic Cells (%),[4],64% and 55%
same,Population Normal (%),[4],89% and 93%
same,Population Pyknosed Nuclei (%),[4],17% and 16%
same,Population Tubulin-Different-Phenotype (%),[4],70% and 60%
same,Total Cell Count,[4],409 and 389
same,Population Apoptotic (%),[5],20% and 46%
same,Population Fragmented Nuclei (%),[5],12%
same,Population Healthy Nuclei (%),[5],80% and 81%
same,Population Hoechst High Intensity Objects (%),[5],1% and 4%
same,Population Membrane Permeable-Phenotype (%),[5],1% and 0%
same,Population Mitochondria Different-Phenotype (%),[5],10% and 17%
same,Population Mitotic Cells (%),[5],79% and 53%
same,Population Normal (%),[5],98% and 95%
same,Population Pyknosed Nuclei (%),[5],6%
same,Population Tubulin-Different-Phenotype (%),[5],10% and 15%
same,Total Cell Count,[5],968 and 631
same,Population Apoptotic (%),[6],59% and 36%
same,Population Fragmented Nuclei (%),[6],15% and 11%
same,Population Healthy Nuclei (%),[6],75% and 79%
same,Population Hoechst High Intensity Objects (%),[6],9% and 3%
same,Population Membrane Permeable-Phenotype (%),[6],6% and 2%
same,Population Mitochondria Different-Phenotype (%),[6],25% and 24%
same,Population Mitotic Cells (%),[6],40% and 63%
same,Population Normal (%),[6],90% and 96%
same,Population Pyknosed Nuclei (%),[6],9% and 8%
same,Population Tubulin-Different-Phenotype (%),[6],53% and 50%
same,Total Cell Count,[6],558 and 482
